From PubChem
Compounds with a hit are over-represented: about 2.3% of the library has one in this group of screens.
TRPC4 act: activators of mouse TRPC4 channel, primary screen, Fluo4 calcium, HEK293 TRPC4beta/mu-opioid cells; Short transient receptor potential channel 4 (Mus musculus), Q9QUQ5; Fluo4 calcium fluorescence; stronger effect = higher value; B-score at 10 µM; hit rate 0.49% among 310,000; AID 2237, 2010;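 active = B-score above 5 SD of library B-scores, and initial fluorescence ratio not above library mean plus 5 SD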;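 also: positive B-score marks a calcium rise read as TRPC4 activation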
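Assay system: HEK293 stable line with TRPC4beta plus mu-opioid receptor; schedule: 45 min room-temperature Fluo4 loading, 110 s read; technique: kinetic Fluo4 calcium fluorescence; evaluation: integrated baseline-normalised fluorescence ratio, converted to per-well B score; controls: buffer (low) and maximal DAMGO (high)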
TRPC4 PAM: positive allosteric modulators of TRPC4, primary screen, cell-based, mouse TRPC4beta, HEK293 mu-opioid, Fluo-4 calcium | AID 2227, 2009 | Short transient receptor potential channel 4 (Mus musculus), Q9QUQ5 | hit rate 0.42% among 310,000 | DAMGO EC20, Fluo-4 Ca2+ flux; stronger effect = higher value | B-score at 10 µM;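 active = B-score of calcium response area above 5 SD of library B-scores, with initial fluorescence ratio within 5 SD of library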
TRPC6 activator: mouse TRPC6 channel activators, primary screen, cell-based, HEK293, membrane potential dye; Short transient receptor potential channel 6 (Mus musculus), Q61143; B-score at 10 µM; AID 2550, 2010; hit rate 0.13% among 310,000; HEK293-TRPC6 membrane potential dye fluorescence; stronger effect = higher value;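 active = B-score of the integrated fluorescence ratio above library mean plus 3 SD, and starting fluorescence ratio within library mean plus 5 SD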;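 also: higher score means more depolarization so channel activation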
Target sequence (Q61143 whole entry, looked up): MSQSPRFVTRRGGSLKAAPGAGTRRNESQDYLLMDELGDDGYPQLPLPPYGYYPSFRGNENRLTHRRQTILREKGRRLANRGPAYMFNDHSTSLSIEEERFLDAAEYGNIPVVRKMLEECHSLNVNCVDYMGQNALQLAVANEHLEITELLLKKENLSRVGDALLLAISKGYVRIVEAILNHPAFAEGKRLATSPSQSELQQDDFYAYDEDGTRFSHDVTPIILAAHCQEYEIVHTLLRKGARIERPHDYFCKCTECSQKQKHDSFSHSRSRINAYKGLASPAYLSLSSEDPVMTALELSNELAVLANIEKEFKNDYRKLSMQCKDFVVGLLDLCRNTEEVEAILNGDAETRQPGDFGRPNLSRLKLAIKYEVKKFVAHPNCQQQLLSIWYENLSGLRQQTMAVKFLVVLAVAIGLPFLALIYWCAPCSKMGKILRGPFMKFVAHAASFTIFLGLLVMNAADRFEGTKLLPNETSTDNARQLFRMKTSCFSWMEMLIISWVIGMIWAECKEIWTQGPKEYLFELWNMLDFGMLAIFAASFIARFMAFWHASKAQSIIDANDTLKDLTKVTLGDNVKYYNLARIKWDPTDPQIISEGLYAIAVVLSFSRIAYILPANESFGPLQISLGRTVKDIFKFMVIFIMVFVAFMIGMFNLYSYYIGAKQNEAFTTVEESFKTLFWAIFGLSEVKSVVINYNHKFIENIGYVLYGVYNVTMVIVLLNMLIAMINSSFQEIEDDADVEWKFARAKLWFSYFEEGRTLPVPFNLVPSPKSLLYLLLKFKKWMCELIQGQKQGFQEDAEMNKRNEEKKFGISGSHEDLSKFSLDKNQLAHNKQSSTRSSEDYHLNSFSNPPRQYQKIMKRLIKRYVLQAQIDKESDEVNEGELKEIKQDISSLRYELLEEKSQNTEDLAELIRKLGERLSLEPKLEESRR
TRPC4 inh: inhibitors of mouse TRPC4 channel, primary screen, Fluo4 calcium, HEK293 TRPC4beta/mu-opioid cells; hit rate 0.39% among 300,000; Short transient receptor potential channel 4 (Mus musculus), Q9QUQ5; DAMGO-evoked Fluo4 calcium flux; stronger effect = lower value; B-score at 10 µM;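 active = B-score over 3 SD under the library average, no early fluorescence shift, positive overall ratio signal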
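material = TRPC4beta/mu-opioid receptor HEK293 cell line | probe or stimulus = sequential submaximal and maximal DAMGO stimulation | compound dosing = one concentration per compound | measured by = Fluo4 Ca2+ flux fluorescence | evaluation = integrated fluorescence ratio relative to baseline, converted to per-well B score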
TRPC6 inh: mouse TRPC6 channel inhibitors, primary screen, cell-based, HEK293, membrane potential dye. Short transient receptor potential channel 6 (Mus musculus), Q61143. hit rate 1.1% among 310,000. AID 2553, 2010. ACh-evoked depolarization; stronger effect = lower value. B-score at 10 µM;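 active = B-score under library mean minus 3 SD, initial fluorescence not abnormally high, positive integrated signal ratio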;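 also: B-score derived from integrated fluorescence ratio over the kinetic read; more negative B-score means stronger inhibition of depolarization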
TRPC4 sel inh 2: second check of whether TRPC6 inhibitors also affect mouse TRPC4. shares compounds with TRPC6 inh. HEK293 TRPC4/MOR, membrane potential dye fluorescence; channel activated by saturating DAMGO dose. inhibition, % at 10 µM. hit rate 42% among 920;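 active = compounds whose fluorescence signal differed from control wells by over 3 SD, either direction, in both duplicate plates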
TRPC4 spec: mouse TRPC4 modulation by TRPC6 hits, confirmation, selectivity assay for TRPC6 inhibitor project, cell-based, HEK293 TRPC4/mu-opioid, membrane potential dye; shares compounds with TRPC6 inh; membrane potential fluorescence; activity change, negative = inhibition, % at 10 µM; hit rate 61% among 920;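 active = rise or fall in signal beyond 3 SD of buffer-only wells in both replicate plates, either sign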;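 also: integrated kinetic ratio of fluorescence range over baseline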
HEK293 MPD ctr 2-1: nonspecific membrane potential effects, parental HEK293, confirmation, counter-screen for TRPC6 inhibitor project, cell-based, second counter screen; parental HEK293 membrane potential dye fluorescence; maximal acetylcholine challenge after compound addition; signal change vs control, % at 10 µM; AID 2779, 2010; hit rate 31% among 920; shares compounds with TRPC6 inh;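 active = membrane potential signal moving either way by over 3 SD of the maximum-effect control, in both duplicate plates, meaning non-specific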
HEK293 MPD ctr-1: membrane potential modulation in parental HEK293, confirmation, counter-screen for TRPC6 inhibitor project, cell-based; shares compounds with TRPC6 inh; parental HEK293 membrane potential dye fluorescence; membrane potential signal change, % at 10 µM; hit rate 60% among 920; AID 2780, 2010;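 active = membrane potential signal shifting up or down by more than 3 SD of buffer-only wells, on both duplicate plates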
HEK293 MPD ctr-2: parental HEK293 membrane potential modulation, confirmation, counter-screen for TRPC6 modulator project, cell-based; shares compounds with TRPC6 inh; membrane potential dye fluorescence; membrane potential signal change, % at 10 µM; hit rate 51% among 2,400;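 active = membrane potential signal moves up or down beyond 5 SD from buffer-only wells, on both duplicate plates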
HEK293 MPD ctr 2-2: second check of TRPC6 modulator effects in parental HEK293 cells; shares compounds with TRPC6 inh; membrane potential dye fluorescence; after compound, maximal acetylcholine stimulation; inhibition, % at 10 µM; hit rate 14% among 2,400; AID 488926;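 active = membrane potential signal drops by more than 5 SD from the mean control signal, in both duplicate plates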
TRPC4/MOR mod: TRPC4 modulation by TRPC6 hit compounds, confirmation, selectivity assay for TRPC6 modulator project, cell-based, HEK293 TRPC4/mu-opioid, membrane potential dye, mouse; shares compounds with TRPC6 inh; membrane potential fluorescence; percent change from control (negative = decrease, positive = increase), % at 10 µM; hit rate 69% among 2,400;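 active = membrane potential signal moved up or down beyond 5 SD of buffer control wells, in both duplicate plates, actives on both sides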
TRPC4/MOR inh 2: second check of whether TRPC6 modulators also affect mouse TRPC4. hit rate 55% among 2,400. inhibition, % at 10 µM. shares compounds with TRPC6 inh. HEK293 TRPC4/mu-opioid, membrane potential dye fluorescence; stimulated with maximal-effect DAMGO;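 active = drop in membrane potential signal beyond 5 SD of the control wells in both duplicate plates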;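 also: TRPC4 counter screen for TRPC6 hits run under conditions tuned for TRPC6 not TRPC4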
TRPC6 block conf: mouse TRPC6 channel inhibitors, confirmation, HEK293 cells, membrane potential dye, duplicate | hit rate 43% among 3,300 | ACh-evoked depolarization | inhibition, % at 10 µM | shares compounds with TRPC6 inh;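 active = fluorescence ratio falls more than 5 SD below the full-stimulation control mean, in both duplicate runs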;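 also: integrated fluorescence ratio of peak minus minimum over baseline after agonist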
TRPC6 act confirm: mouse TRPC6 channel activators, confirmation, HEK293 cells, membrane potential dye, duplicate | shares compounds with TRPC6 inh | HEK293-TRPC6 membrane potential dye fluorescence, FDSS | hit rate 11% among 2,800 | AID 488961, 2010 | activation, % at 10 µM;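 active = ratio signal rise beyond 5 SD above unstimulated control wells' mean, seen in both duplicate runs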
A number is an active result; n = inactive; x = not tested or not shown; + = active, no number.

SMILES | TRPC4 act | TRPC4 PAM | TRPC6 activator | TRPC4 inh | TRPC6 inh | HEK293 MPD ctr-2 | HEK293 MPD ctr 2-2 | TRPC4/MOR mod | TRPC4/MOR inh 2 | TRPC6 block conf | TRPC6 act confirm | others
COCc1ccc(CN2CCCC(CCC(=O)NCc3cccc(OC)c3)C2)o1 (stereo unspecified) | n | n | n | n | n | x | x | x | x | x | x
O=C(Cn1[nH]c(=O)c2ccccc2c1=O)OCC(=O)N1CCc2ccccc2C1 | n | n | n | n | -7.3 | x | x | x | x | n | x | TRPC4 sel inh 2=n;TRPC4 spec=7.2%;HEK293 MPD ctr 2-1=n;HEK293 MPD ctr-1=4.2%
OCCCNc1ncnc2sc3c(c12)CCN(Cc1ccccc1)C3 | n | n | n | n | -6 | -137% | n | -38% | n | n | n
CCn1c(-c2cc(-c3ccc(C)c(C)c3)nc3ccccc23)n[nH]c1=S | n | n | n | n | n | x | x | x | x | x | x
CC(=O)Nc1ccc(S(=O)(=O)n2cnc(C)c2)cc1 | n | n | n | n | n | x | x | x | x | x | x
CC(=O)c1cc(F)c(N2CCN(C(=O)COc3ccc(F)cc3)CC2)cc1C | n | n | n | n | -5.7 | n | n | 10% | n | n | n
CCn1c(NCc2ccc(N(C)C)cc2)nc2ccccc21 | n | n | n | n | -5.31 | n | n | -14.0% | 46.0% | n | n
CN1CCc2c(c3ccccc3n2Cc2ccccc2)C1 | n | n | n | n | -5.4 | 141.0% | n | 18.5% | 64.5% | n | x
O=C(C1=COCCO1)N1CCN(C(c2ccccc2)c2ccccc2)CC1 | n | n | n | n | -7 | x | x | x | x | n | x | TRPC4 sel inh 2=n;TRPC4 spec=1.6%;HEK293 MPD ctr 2-1=n;HEK293 MPD ctr-1=1.7%
N#C/C(=N\Nc1cccc([N+](=O)[O-])c1)C(=O)c1ccc(Br)cc1 | n | n | n | -6 | -7.34 | x | x | x | x | 78.6% | n | TRPC4 sel inh 2=53.0%;TRPC4 spec=n;HEK293 MPD ctr 2-1=n;HEK293 MPD ctr-1=-156.5%
CCOC(=O)c1c(N)n(-c2ccc(N)cc2)c2nc3ccccc3nc12 | n | n | n | n | n | x | x | x | x | x | x
COc1ccc(-c2cn(-c3ccc(Br)cc3)c3[n+]2CCS3)cc1 | n | n | n | n | -5.93 | n | n | n | n | n | n
CC(C)(C)c1ccc(S(=O)(=O)/N=C2\C=C(NS(=O)(=O)c3ccccc3)C(=O)c3ccccc32)cc1 | n | n | n | n | -6.09 | -153.0% | 77.0% | -30.5% | 89.5% | 81.0% | n
Cc1cc(N2CCOCC2)ccc1/C=C1\NC(=O)N(Cc2ccccc2F)C1=O | n | n | n | x | n | x | x | x | x | x | x
Cc1ccc(Nc2nc(N3CCOCC3)c3ccccc3n2)cc1 | n | n | n | n | -5.26 | n | n | -21.5% | 55.0% | n | n
COc1ccccc1C(=O)N/C(=C/c1ccc(Br)cc1)C(=O)NCCCn1ccnc1 | n | n | n | n | n | x | x | x | x | x | x
Cc1ccc2c(CN3CCN(S(=O)(=O)c4ccc5c(c4)OCCO5)CC3)cc(=O)oc2c1C | n | n | n | n | -5.6 | n | n | n | n | n | n
Cc1ccc2sc(N3CCN(C(=O)C4=COCCO4)CC3)nc2c1C | n | n | n | n | -5.4 | n | n | 17% | n | 68% | x
N#CC(C#N)=Cc1cccn1-c1ccc(C(=O)O)cc1 | n | n | n | n | n | x | x | x | x | x | x
COC(=O)C1Cc2c([nH]c3ccccc23)C2(CCN(Cc3ccccc3)CC2)N1 (stereo unspecified) | n | n | n | n | -7.5 | x | x | x | x | n | n | TRPC4 sel inh 2=47%;TRPC4 spec=5.6%;HEK293 MPD ctr 2-1=248%;HEK293 MPD ctr-1=n
COCCn1c(=O)[nH]c(=O)c2cc(C(=O)c3cc(Cl)ccc3O)cnc21 | n | n | n | n | n | x | x | x | x | x | x
CN1CCC(=O)N([C@H](CSc2ccccc2)Cc2ccccc2)CC1 | n | n | n | n | n | x | x | x | x | x | x
COC(=O)c1cn(C)c2ccc(S(=O)(=O)N3CCCCC3)cc2c1=O | n | n | n | n | n | x | x | x | x | x | x
CS(=O)(=O)N1CCN(C(=O)Cc2ccc([N+](=O)[O-])cc2)CC1 | n | n | n | n | n | x | x | x | x | x | x
CC(=O)N1CCc2ccc(S(=O)(=O)N3CCN(C)CC3)cc21 | n | n | n | n | -5.1 | 123% | n | 40% | n | n | x
Cc1ccccc1N(C(=O)c1snc(C(N)=O)c1N)C(C(=O)NC1CCCCC1)c1ccc(O)cc1 (stereo unspecified) | n | n | n | n | n | x | x | x | x | x | x
CCOc1ccccc1NS(=O)(=O)c1ccc(-c2cnc(C3CC3)o2)cc1 | n | n | n | n | n | x | x | x | x | x | x
